Bioassay records as filed in PubChem BioAssay.
Sampled rows, rich in hits. Any-hit rate of the full collection: about 2.6%.
HCV core dimer: HCV core protein dimerization inhibition; TR-FRET GST/Flag-core106 dimerization, 1536-well; actives 0.33% (n = 300,000); AID 1899; inhibition, % at 5 µM;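 active = inhibition above the mean of all tested compounds plus 3 SD, set per screening campaign, cut at about 45% in these data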
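System: GST-tagged and Flag-tagged HCV core protein residues 1-106 / Input: core106 proteins, GST 13.5 nM and Flag 17 nM / Buffer or medium: KF-containing HEPES buffer, pH 7.45, DTT, CHAPS, BSA / Probe or stimulus: Eu-anti-GST and XL665-anti-Flag labelled anti-tag antibodies / Schedule: 4 h, 22.5 °C incubation / Technique: TR-FRET 671 and 617 nm emission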
rCAG binder: molecules binding r(CAG) RNA repeats. r(CAG) RNA repeat, TO-PRO-1 dye displacement fluorescence. inhibition, % at 3 µM. actives 1.3% (n = 370,000);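 active = inhibition above the plate cutoff, the mean of all test compounds on that plate plus 3 SD, cut at about 35% in these data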;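 note: 0% = DMSO alone and 100% = 100 µM mitoxantrone as full dye displacement; higher means more dye released from RNA so lower well fluorescence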
NadD inh: blocks S. aureus nicotinate mononucleotide adenylyltransferase. inhibition, % at 20 µM. purified NadD enzyme, colorimetric absorbance read-out. actives 0.78% (n = 360,000); in the data active = inhibition above about 26%
ABHD5-PLIN5 inh: blocks binding of human ABHD5 to perilipin-5. Q00G26+Q8WTS1. Split G. princeps luciferase complementation, luminescence, 4 h. inhibition, % at 4 µM. actives 0.78% (n = 360,000). AID 602281;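 active = inhibition above the mean inhibition across every tested compound plus 3 SD, cut at about 22% in these data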;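 note: 0% = DMSO only wells and the 100% control is not disclosed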
Target sequence (Q00G26 whole entry, looked up): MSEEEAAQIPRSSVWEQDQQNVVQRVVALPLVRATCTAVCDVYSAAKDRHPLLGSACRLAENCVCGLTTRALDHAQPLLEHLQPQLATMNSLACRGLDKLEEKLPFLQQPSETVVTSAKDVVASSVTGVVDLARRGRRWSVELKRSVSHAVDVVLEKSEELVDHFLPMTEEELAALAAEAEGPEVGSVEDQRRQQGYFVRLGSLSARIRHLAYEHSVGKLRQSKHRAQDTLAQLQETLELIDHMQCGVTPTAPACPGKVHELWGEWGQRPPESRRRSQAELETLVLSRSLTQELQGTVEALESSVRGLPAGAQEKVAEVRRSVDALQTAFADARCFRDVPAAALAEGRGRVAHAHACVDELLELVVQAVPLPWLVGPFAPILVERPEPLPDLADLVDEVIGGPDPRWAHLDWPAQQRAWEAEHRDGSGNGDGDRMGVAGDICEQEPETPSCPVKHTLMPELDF
Target sequence (Q8WTS1 whole entry, looked up): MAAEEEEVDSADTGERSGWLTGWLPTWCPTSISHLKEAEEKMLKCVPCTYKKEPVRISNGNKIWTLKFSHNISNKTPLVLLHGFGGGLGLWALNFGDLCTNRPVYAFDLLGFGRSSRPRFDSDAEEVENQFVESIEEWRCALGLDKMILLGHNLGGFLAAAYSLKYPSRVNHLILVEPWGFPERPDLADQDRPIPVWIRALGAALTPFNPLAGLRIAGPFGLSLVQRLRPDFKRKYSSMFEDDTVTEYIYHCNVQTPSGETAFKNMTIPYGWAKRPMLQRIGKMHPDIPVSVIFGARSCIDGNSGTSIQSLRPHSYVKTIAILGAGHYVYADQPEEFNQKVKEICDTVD
rCAG binder conf: r(CAG) RNA repeat binding, confirmation | shares compounds with rCAG binder | TO-PRO-1 dye displacement fluorescence | inhibition, % at 3 µM | actives 70% (n = 4,300) | AID 652065;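 active = inhibition above a per-plate cutoff, the mean inhibition of sample wells plus 3 SD, cut at about 35% in these data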;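 note: loss of TO-PRO-1 fluorescence as compound displaces dye from 1x1 AA loop RNA; 0% = DMSO only wells and 100% = 100 µM mitoxantrone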
DNA CAG counter: DNA CAG dye complex inhibition counter-screen | shares compounds with rCAG binder | d(CAG) DNA oligo TO-PRO-1 dye displacement, fluorescence | inhibition, % at 3 µM | actives 94% (n = 4,300);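 active = inhibition above its plate's cutoff, the mean test-well inhibition plus 3 SD, cut at about 4.8% in these data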;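 note: 0% = DNA dye mix with DMSO and 100% = 100 µM mitoxantrone; hits displace the dye from DNA and so lower well fluorescence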
DNA CAG DR: disrupts DNA CAG TO-PRO-1 complex in dose response. shares compounds with rCAG binder. DNA CAG/GTC duplex TO-PRO-1 dye displacement fluorescence. IC50, µM. actives 20% (n = 250). AID 686960; in the data active = IC50 below about 10 µM
Numbers without * were called inactive.

`COc1ccc(NC(=O)CNc2ccc(OC)c(S(=O)(=O)N3CCOCC3)c2)cc1` gave rCAG binder 4.4, NadD inh 0.5 and ABHD5-PLIN5 inh 8.8.
`O=c1[nH]c2ccc(S(=O)(=O)N3CCC(Cc4ccccc4)CC3)cc2o1` gave HCV core dimer 11.5, rCAG binder 47.8*, NadD inh 2.7, ABHD5-PLIN5 inh 2.2, rCAG binder conf 46.0* and DNA CAG counter 14.2*.
Cc1noc(C)c1CSCC(=O)Nc1nc2c(F)cc(F)cc2s1 was read as rCAG binder 35.9*, NadD inh 1.7, ABHD5-PLIN5 inh 0.8, rCAG binder conf 28.7 and DNA CAG counter 18.4*.
`O=S(=O)(Nc1nc(-c2ccccc2)cs1)c1cc(Cl)ccc1Cl` gave HCV core dimer 16.2, rCAG binder 80.1*, NadD inh 4.7, ABHD5-PLIN5 inh 2.6, rCAG binder conf 73.5* and DNA CAG counter 38.0*.
Screening CS(=O)(=O)c1nsc2nc(=O)c(/C=C3\C=Nc4ccccc43)c(N)n12 returned HCV core dimer -3.0, rCAG binder 43.8*, NadD inh 0.0, ABHD5-PLIN5 inh -7.7, rCAG binder conf 69.7*, DNA CAG counter 30.5* and DNA CAG DR 8.25*.
O=C(COc1ccccc1C(=O)O)Nc1cccc2ccccc12 was read as rCAG binder 4.6, NadD inh -9.3 and ABHD5-PLIN5 inh 6.0.
For CCOC(=O)c1nn(-c2ccccc2C)c2nc(-c3ccc(C)cc3)c(C#N)c(=O)n12 the results were HCV core dimer 27.0, rCAG binder 0.3, NadD inh 3.2 and ABHD5-PLIN5 inh -5.7.
N=C1/C(=C/c2cccs2)C(=O)N=C2SN=C(SCc3ccccc3)N12 was read as HCV core dimer 0.5, rCAG binder 74.8*, NadD inh 2.9, ABHD5-PLIN5 inh -0.2, rCAG binder conf 82.0* and DNA CAG counter 49.8*.
`Cc1ccccc1C(=O)N1CCC[C@H]1C(=O)N1CCC[C@H]1C(=O)NCc1ccccn1` gave rCAG binder 0.2, NadD inh -0.5 and ABHD5-PLIN5 inh 5.3.
Screening Cc1ccc(-c2cccc(C3CC=CC4C3C(=O)N(Cc3ccccc3)C4c3ccc(C(F)(F)F)cc3)c2)cc1 (configuration not stated) returned HCV core dimer 16.1, rCAG binder 11.5, NadD inh 19.6 and ABHD5-PLIN5 inh -2.6.
Screening O=C(O)CCC(=O)Nc1sc2c(c1C(=O)Nc1cccc3ccccc13)CCCCC2 returned HCV core dimer 16.5, rCAG binder 43.2*, NadD inh 8.1, ABHD5-PLIN5 inh -17.7, rCAG binder conf 28.5 and DNA CAG counter 15.3*.
For CCc1ccc(N=C2NC(=O)/C(=C/c3cc(Br)c(OCC(=O)O)c(OC)c3)S2)cc1 the results were HCV core dimer 7.9, rCAG binder 57.5*, NadD inh 23.8, ABHD5-PLIN5 inh 1.5, rCAG binder conf 55.6* and DNA CAG counter 19.4*.
`Cc1cc(C)c2sc(N(CCN(C)C)C(=O)c3c(F)cccc3F)nc2c1` gave HCV core dimer 1.4, rCAG binder -5.1, NadD inh -7.3 and ABHD5-PLIN5 inh 21.6.
For O=C1NN(c2ccccc2)C(=O)/C1=C\c1coc2ccc(O)cc2c1=O the results were HCV core dimer 2.6, rCAG binder 36.5*, NadD inh 3.0, ABHD5-PLIN5 inh 17.0, rCAG binder conf 7.8 and DNA CAG counter 3.7.
`CCCCn1c(-c2cccc(Br)c2)nc2cc3[nH]c(=O)c(C(C)C)nc3cc21` gave HCV core dimer 4.2, rCAG binder 7.3, NadD inh 14.5 and ABHD5-PLIN5 inh -16.5.
O=C(Nc1cccc(C(F)(F)F)c1)Nc1nnc([C@@H]2C[C@H](O)[C@@H](CO)O2)s1 was read as rCAG binder 8.7, NadD inh -2.3 and ABHD5-PLIN5 inh 3.2.
O=C(/C(=N/N=C/c1ccc(O)c(O)c1)c1ccccc1)c1ccccc1 was read as HCV core dimer -8.6, rCAG binder 37.4*, NadD inh 8.9, ABHD5-PLIN5 inh 1.4, rCAG binder conf 51.0* and DNA CAG counter 27.0*.
For O=C(COc1cccc2ccccc12)Nc1ccc(Cl)cc1C(=O)O the results were HCV core dimer 12.9, rCAG binder 68.0*, NadD inh -1.3, ABHD5-PLIN5 inh -5.1, rCAG binder conf 66.2* and DNA CAG counter 18.8*.
Cc1ccc(S(=O)(=O)N2C[C@H]3N(C(=O)OC(C)C)N(C(=O)OC(C)C)C[C@H](OC(=O)NCC4CCCCC4)[C@@]3(O)C2)cc1 was read as NadD inh -1.8 and ABHD5-PLIN5 inh -4.0.
Screening COc1ccccc1NC(=O)c1c(NC(=O)CCC(=O)O)sc2c1CCCCC2 returned HCV core dimer 0.8, rCAG binder 13.3, NadD inh -2.5 and ABHD5-PLIN5 inh -4.6.
`Cc1cnc(C(=O)N(CCCn2ccnc2)C2C(=O)Nc3ccccc3N=C2c2ccccc2)cn1` (configuration not stated) gave rCAG binder 4.1, NadD inh -4.5 and ABHD5-PLIN5 inh -2.4.
CCOc1ccc(S(=O)(=O)Nc2cccc(-c3ccc(N4CCCCCC4)nn3)c2)cc1 was read as HCV core dimer 24.4, rCAG binder 10.3, NadD inh 24.3 and ABHD5-PLIN5 inh -2.4.
Screening O=C(CSc1nc2[nH]c(=O)cc(O)c2s1)Nc1ccc(Cl)c(C(F)(F)F)c1 returned rCAG binder 40.7*, NadD inh 6.5, ABHD5-PLIN5 inh -7.1, rCAG binder conf 30.6 and DNA CAG counter 10.8*.
For CC(C)C[C@@H](CNCC(=O)[C@H](Cc1c[nH]c2ccccc12)NC(=O)c1[nH]cnc1C(=O)N[C@@H](C)CN)NC(=O)c1nc[nH]c1C(=O)N[C@@H](CC(=O)O)C(=O)O the results were rCAG binder 25.7, NadD inh 13.5 and ABHD5-PLIN5 inh 1.4.
For COC(=O)[C@]12C[C@H](CC(=O)NCc3ccccc3)C(=O)N(CCc3ccc(OC)c(OC)c3)C1=C[C@H](COCc1ccccc1)O[C@@H]2C the results were rCAG binder 6.1.
Screening COc1ccc(C(=O)NC(=S)Nc2ccc(S(=O)(=O)Nc3cc(C)on3)cc2)cc1OC returned HCV core dimer 6.9, rCAG binder 34.7*, NadD inh -3.6, ABHD5-PLIN5 inh 0.7, rCAG binder conf 36.3* and DNA CAG counter 6.5*.
`CC(C)c1c(C(=O)Nc2ccccc2)c(-c2ccccc2)c(-c2ccc(F)cc2)n1CC[C@@H](O)C[C@@H](O)CC(=O)O` gave rCAG binder 37.4*, NadD inh 12.4, ABHD5-PLIN5 inh -2.2, rCAG binder conf 36.2* and DNA CAG counter 9.9*.
CCc1ccc(N=C2NC(=O)/C(=C/c3cc(OC)c(OC)c(OC)c3)S2)cc1 was read as HCV core dimer -0.3, rCAG binder 22.5, NadD inh 4.9 and ABHD5-PLIN5 inh 3.1.
O=C(N/N=C/c1ccc(-c2ccc(S(=O)(=O)Nc3ncccn3)cc2)o1)c1cc2ccccc2cc1O was read as HCV core dimer -37.4, rCAG binder 81.9*, NadD inh 81.3*, ABHD5-PLIN5 inh 1.8, rCAG binder conf 75.2* and DNA CAG counter 39.3*.
For O=C(O)c1ccccc1NC(=O)c1cc(-c2ccccc2)nc2ccccc12 the results were HCV core dimer 16.9, rCAG binder 56.4*, NadD inh -0.5, ABHD5-PLIN5 inh 10.0, rCAG binder conf 61.9* and DNA CAG counter 21.9*.
For CCCCN(C(=O)c1cccc(S(=O)(=O)N(C)c2ccc(C)cc2)c1)c1c(N)n(CC(C)C)c(=O)[nH]c1=O the results were rCAG binder 3.0, NadD inh -0.2 and ABHD5-PLIN5 inh 7.5.
`Cc1ccc(NC(=O)C(C)OC(=O)c2ccc(NS(=O)(=O)c3ccc(F)c(F)c3)cc2)cc1` (configuration not stated) gave HCV core dimer 9.1, rCAG binder 58.2*, NadD inh 5.7, ABHD5-PLIN5 inh -10.7, rCAG binder conf 67.3* and DNA CAG counter 20.0*.
